Reference: publication PMC4479701 (mBio, 2015)
≈ marks a conversion by molar mass, not a printed value. Where “and” joins values, the source holds several entries; their conditions need not be identical. Equal values may be shown once. Read-outs that look alike come from different tables or passages of the source.

How the values were obtained:
[1] = tested on: C. neoformans; experiment: Transmission electron microscopy, intracellular vesicles; format: cell-based; settings: 4 µg/ml, 6 h
[2] = tested on: various Cryptococcus species; experiment: MIC; format: cell-based
Procedure, shortened: (§1)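 Inoculum prepared per CLSI M27-A3. Plates incubated at 37°C with 5% CO2 for 24 to 96 h. MIC was the lowest concentration inhibiting 50% of growth versus the drug-free control. Minimum fungicidal concentration was also measured: serial dilutions from wells were plated on YPD agar, and MFC was the lowest concentration yielding three or fewer colonies (99% of inoculum killed).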

[3] = tested on: Pneumocystis jirovecii; experiment: In vitro testing against Pneumocystis, inhibition of ATP; format: cell-based; settings: read-out: IC50 (percentage inhibition of ATP)
[4] = tested on: Candida krusei; experiment: In vitro susceptibility testing; format: cell-based
Procedure, shortened: as §1

[5] = tested on: Candida parapsilosis; experiment: In vitro susceptibility testing; format: cell-based
Procedure, shortened: as §1

[6] = tested on: Candida albicans; experiment: In vitro susceptibility testing; format: cell-based
Procedure, shortened: as §1

[7] = tested on: C. neoformans cells; experiment: In vitro killing assay; format: cell-based
Procedure, shortened: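 An overnight C. neoformans culture was washed in PBS and resuspended in HEPES-buffered YNB, pH 7.4. 2 × 10^4 cells were exposed to 1, 2 or 4 µg/ml test compound in 10 ml (0.4% DMSO final), at 37°C, 5% CO2, on a rotary shaker at 200 rpm. Aliquots taken at time points were diluted, plated on YPD, incubated 72 h at 30°C, and CFU counted.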

[8] = tested on: C. neoformans; experiment: Mouse model of cryptococcosis, intranasal infection; format: in vivo, mouse (CBA/J); settings: 1.2 mg/kg/day i.p.
Procedure, shortened: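 Mice (10 per group) were infected by nasal inoculation of 20 µl containing 5 × 10^5 C. neoformans. Test compound was given i.p. at 1.2 mg/kg/day in 100 µl PBS with 0.4% DMSO, starting 2 h after inoculation. Survival followed up to 60 days. Organs of survivors were homogenized in 10 ml PBS, diluted serially 1:10, plated on YPD, and incubated at 30°C for 72 h for CFU.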

[9] = tested on: Rhizopus oryzae; experiment: In vitro susceptibility testing; format: cell-based; settings: FTL strains (3)
Procedure, shortened: as §1

[10] = tested on: P. murina; experiment: Murine pneumocystosis, corticosteroid-immunosuppressed; format: in vivo, mouse (C3H/HeN)
Procedure, shortened: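 Corticosteroid-immunosuppressed mice were infected with P. murina by cohousing with seed mice for 2 weeks. […] Treatment lasted 13 days. Lung homogenate slides were stained with Diff-Quik for trophic forms and cresyl echt violet for asci.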

[11] = tested on: sphingolipids of C. neoformans; experiment: Sphingolipid profiling by TLC and LC-MS; format: cell-based
[12] = tested on: C. neoformans; experiment: NBD C6-ceramide staining; format: cell-based; settings: 4 µg/ml; microscopy and FACS
Procedure, shortened: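 C. neoformans cells, untreated or treated with 4 µg/ml test compound, were fixed in 4% paraformaldehyde in PBS and washed. They were stained with NBD C6-ceramide for 16 h at 4°C, then incubated with 1% BSA at 4°C for 1 h to strip excess dye.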

[13] = tested on: Bone marrow-derived macrophages; format: cell-based
[14] = tested on: C. albicans, Candida parapsilosis, Paecilomyces variotii; experiment: MIC, poor activity; format: cell-based
Procedure, shortened: as §1

[15] = tested on: Cryptococcus neoformans; experiment: In vitro susceptibility testing; format: cell-based
[16] = TLC, confirmed by mass spectrometry

Cc1ccccc1C(=O)NN=Cc1ccc(O)c(Br)c1 [BHBM, N′-(3-bromo-4-hydroxybenzylidene)-2-methylbenzohydrazide] was tested, and the “volume occupied by the intracellular vesicles” value ([1]; P <0.05) was “significant increase”, the “numbers of vesicles per square micrometer of cell surface area” value ([1]; untreated 0.33 ± 0.36) was 0.84 ± 0.58 and the MIC [2] was 0.25 to 8 µg/mL (≈ 0.75 to 24 µM). It also gave an IC50 ([3]; 24 h) of 0.912 µg/mL (≈ 2.74 µM), an IC50 ([3]; 48 h) of 0.159 µg/mL (≈ 0.477 µM) and an IC50 ([3]; 72 h) of 0.074 µg/mL (≈ 0.222 µM). It also gave an IC50 ([3]; 96 h) of 0.072 µg/mL (≈ 0.216 µM), an MIC range ([4]; ATCC 6258 (MDPL strain)) of 16 µg/mL (≈ 48 µM) and an MIC range ([4]; MDPL strain (1)) of 32 µg/mL (≈ 96 µM). For the same compound, the MIC range ([4]; QC FTL strains) was 8 µg/mL (≈ 24 µM), the MIC range ([5]; MDPL strains (3)) was >32 µg/mL and the MIC range ([5]; QC FTL strains) was >16 µg/mL. For the same compound, the MIC range ([6]; FTL strains (3)) was >32 µg/mL, the MIC range ([6]; MDPL strains (5)) was >32 µg/mL and the “incubation required to kill about 50% of the cells” value [7] was “at least 72 h”. For the same compound, the type of killing ([7]; time-kill assay, 37°C, 5% CO2, pH 7.4) was “concentration-dependent killing”, the “brain tissue burden (CFU)” value [8] was “eradication of fungal cells” and the “lung tissue burden (CFU)” value [8] was “decrease of fungal load”. The “mice surviving C. neoformans infection” value ([8]; up to 60 days, 10 mice per group) was 90%, the MIC range [9] was 2 µg/mL (≈ 6 µM) and the “number of asci or nuclei in lung homogenates” value ([10]; 13 days of treatment, versus vehicle-treated negative control) was “No significant differences”. For the same compound, the survival ([10]; BHBM 3.2 mg/kg/day i.p., 13 days, versus untreated) was “survived significantly longer”, the “levels of C18 hydroxyceramide and its desaturated and methylated forms” value ([11]; LC-MS, D0 data not shown) was “decreased” and the GlcCer levels [11, 16] was “decrease”. For the same compound, the “dihydroceramide, sphingosine, and sphingosine-1-phosphate” value [11, 16] was “increased”, the “NBD C6-ceramide staining” value [12] was “substantial accumulation” and the “mammalian GlcCer level” value [13] was “did not significantly affect”. The MIC [14] was > 32 µg/mL, the MIC range [15] was 0.5−2 µg/ml and 1−2 µg/ml and the MIC range ([15]; FTL strains (13)) was 0.25−8 µg/ml.
